Source: PubChem BioAssay (Johns Hopkins Ion Channel Center)
In the library only some 2.3% were active in any assay of this set; here they are far more common.
TRPC4 block: blocks the mouse TRPC4 cation channel | Q9QUQ5 | HEK293 TRPC4beta/mu-opioid, DAMGO-evoked Fluo4 calcium flux; stronger effect = lower value | B-score at 10 µM | actives 0.39% (n = 300,000);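 active = B-score over 3 SD under the library average, no early fluorescence shift, positive overall ratio signal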
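test system = HEK293 cells with stable TRPC4beta plus mu-opioid receptor expression | detection = Fluo4 Ca2+ flux fluorescence | read-out = integrated fluorescence ratio relative to baseline, converted to per-well B score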
TRPC4 potent: allosterically enhances the mouse TRPC4 cation channel; HEK293 TRPC4beta/mu-opioid, DAMGO EC20, Fluo-4 Ca2+ flux; stronger effect = higher value; Q9QUQ5; B-score at 10 µM; AID 2227; actives 0.42% (n = 310,000);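 active = B-score of calcium response area above 5 SD of library B-scores, with initial fluorescence ratio within 5 SD of library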;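 note: B-score of integrated fluorescence ratio over time as area under calcium response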
TRPC6 activator: mouse TRPC6 channel activation; HEK293-TRPC6 membrane potential dye fluorescence; stronger effect = higher value; B-score at 10 µM; actives 0.13% (n = 310,000);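 active = B-score of the integrated fluorescence ratio above library mean plus 3 SD, and starting fluorescence ratio within library mean plus 5 SD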;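 note: higher score means more depolarization so channel activation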
Target sequence (Q61143 whole entry, looked up): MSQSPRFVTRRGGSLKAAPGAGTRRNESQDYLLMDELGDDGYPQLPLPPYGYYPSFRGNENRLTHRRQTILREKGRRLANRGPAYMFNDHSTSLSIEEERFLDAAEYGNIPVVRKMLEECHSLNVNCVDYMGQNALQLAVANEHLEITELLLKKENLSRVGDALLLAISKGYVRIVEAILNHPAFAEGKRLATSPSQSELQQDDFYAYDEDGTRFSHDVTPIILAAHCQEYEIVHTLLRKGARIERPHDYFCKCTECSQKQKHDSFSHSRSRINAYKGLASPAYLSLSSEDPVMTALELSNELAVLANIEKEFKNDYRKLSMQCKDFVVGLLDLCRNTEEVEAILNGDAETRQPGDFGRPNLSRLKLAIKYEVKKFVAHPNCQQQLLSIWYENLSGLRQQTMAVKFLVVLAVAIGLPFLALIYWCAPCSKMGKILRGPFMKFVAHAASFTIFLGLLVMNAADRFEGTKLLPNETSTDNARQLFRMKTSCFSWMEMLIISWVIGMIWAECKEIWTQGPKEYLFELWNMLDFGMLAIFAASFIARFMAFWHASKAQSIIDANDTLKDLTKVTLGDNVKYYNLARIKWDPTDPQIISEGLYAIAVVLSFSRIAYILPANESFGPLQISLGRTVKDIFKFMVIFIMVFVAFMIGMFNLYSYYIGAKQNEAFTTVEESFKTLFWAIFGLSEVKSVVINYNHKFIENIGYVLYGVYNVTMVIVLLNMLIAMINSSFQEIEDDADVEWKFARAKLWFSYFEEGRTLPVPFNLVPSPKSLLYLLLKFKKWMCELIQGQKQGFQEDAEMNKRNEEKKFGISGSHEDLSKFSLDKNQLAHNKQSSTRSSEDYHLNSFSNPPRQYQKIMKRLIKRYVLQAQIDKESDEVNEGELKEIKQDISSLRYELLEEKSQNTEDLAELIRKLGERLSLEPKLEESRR
TRPC6 inhibitor: inhibitors of mouse TRPC6 channel; HEK293-TRPC6, membrane potential dye, ACh-evoked depolarization; stronger effect = lower value; B-score at 10 µM; actives 1.1% (n = 310,000); AID 2553;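 active = B-score under library mean minus 3 SD, initial fluorescence not abnormally high, positive integrated signal ratio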;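 note: B-score derived from integrated fluorescence ratio over the kinetic read; more negative B-score means stronger inhibition of depolarization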
TRPC4 agonist: TRPC4 (mouse) channel activation. actives 0.49% (n = 310,000). AID 2237. B-score at 10 µM. HEK293 TRPC4beta/mu-opioid, Fluo4 calcium fluorescence; stronger effect = higher value;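 active = B-score above 5 SD of library B-scores, and initial fluorescence ratio not above library mean plus 5 SD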;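 note: positive B-score marks a calcium rise read as TRPC4 activation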
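Incubation: 45 min room-temperature Fluo4 loading, 110 s read / System: HEK293 cells stably co-expressing mouse TRPC4beta and mu-opioid receptor / Signal: Fluo4 fluorescence, kinetic / Control set: buffer (low) and maximal DAMGO (high) / Measure: integrated baseline-normalised fluorescence ratio, converted to per-well B score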
TRPC4 sel inh 2: second check of whether TRPC6 inhibitors also affect mouse TRPC4; shares compounds with TRPC6 inhibitor; AID 2776; HEK293 TRPC4/MOR, membrane potential dye fluorescence; channel activated by saturating DAMGO dose; inhibition, % at 10 µM; actives 42% (n = 920);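 active = compounds whose fluorescence signal differed from control wells by over 3 SD, either direction, in both duplicate plates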
TRPC4 spec: selectivity of TRPC6 inhibitors: effect on mouse TRPC4. shares compounds with TRPC6 inhibitor. HEK293 TRPC4/mu-opioid, membrane potential fluorescence. activity change, negative = inhibition, % at 10 µM. actives 61% (n = 920). AID 2777;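 active = rise or fall in signal beyond 3 SD of buffer-only wells in both replicate plates, either sign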;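 note: integrated kinetic ratio of fluorescence range over baseline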
HEK293 MPD ctr 2-1: second counter-screen for TRPC6 inhibitors: parental HEK293 cells | AID 2779 | shares compounds with TRPC6 inhibitor | signal change vs control, % at 10 µM | actives 31% (n = 920) | parental HEK293 membrane potential dye fluorescence; maximal acetylcholine challenge after compound addition;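 active = membrane potential signal moving either way by over 3 SD of the maximum-effect control, in both duplicate plates, meaning non-specific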
HEK293 MPD ctr-1: parental HEK293 nonspecific activity of TRPC6 inhibitors | shares compounds with TRPC6 inhibitor | parental HEK293 membrane potential dye fluorescence | membrane potential signal change, % at 10 µM | actives 60% (n = 920);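 active = membrane potential signal shifting up or down by more than 3 SD of buffer-only wells, on both duplicate plates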
HEK293 MPD ctr-2: counter-screen for TRPC6 modulators: effect in parental HEK293 cells | AID 488924 | actives 51% (n = 2,400) | shares compounds with TRPC6 inhibitor | membrane potential signal change, % at 10 µM | membrane potential dye fluorescence;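 active = membrane potential signal moves up or down beyond 5 SD from buffer-only wells, on both duplicate plates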
HEK293 MPD ctr 2-2: second check of TRPC6 modulator effects in parental HEK293 cells; shares compounds with TRPC6 inhibitor; membrane potential dye fluorescence; after compound, maximal acetylcholine stimulation; inhibition, % at 10 µM; actives 14% (n = 2,400);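 active = membrane potential signal drops by more than 5 SD from the mean control signal, in both duplicate plates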;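 note: plate controls were acetylcholine ECmax control wells for no effect and buffer only wells for full effect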
TRPC4 ctr mod: mouse TRPC4 off-target activity of TRPC6 modulators; shares compounds with TRPC6 inhibitor; HEK293 TRPC4/mu-opioid, membrane potential fluorescence; percent change from control (negative = decrease, positive = increase), % at 10 µM; actives 69% (n = 2,400);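 active = membrane potential signal moved up or down beyond 5 SD of buffer control wells, in both duplicate plates, actives on both sides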;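 note: plate controls were assay buffer wells for no effect and DAMGO maximal-effect wells for full effect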
TRPC4/MOR inh 2: second check of whether TRPC6 modulators also affect mouse TRPC4; inhibition, % at 10 µM; shares compounds with TRPC6 inhibitor; actives 55% (n = 2,400); HEK293 TRPC4/mu-opioid, membrane potential dye fluorescence; stimulated with maximal-effect DAMGO;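 active = drop in membrane potential signal beyond 5 SD of the control wells in both duplicate plates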;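 note: TRPC4 counter screen for TRPC6 hits run under conditions tuned for TRPC6 not TRPC4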
TRPC6 block conf: mouse TRPC6 inhibitor confirmation; shares compounds with TRPC6 inhibitor; HEK293-TRPC6, membrane potential dye, ACh-evoked depolarization; inhibition, % at 10 µM; actives 43% (n = 3,300); AID 488960;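 active = fluorescence ratio falls more than 5 SD below the full-stimulation control mean, in both duplicate runs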;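 note: integrated fluorescence ratio of peak minus minimum over baseline after agonist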
TRPC6 act conf: mouse TRPC6 activator confirmation | HEK293-TRPC6 membrane potential dye fluorescence, FDSS | activation, % at 10 µM | shares compounds with TRPC6 inhibitor | actives 11% (n = 2,800);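 active = ratio signal rise beyond 5 SD above unstimulated control wells' mean, seen in both duplicate runs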;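 note: plate controls were buffer EC0 wells for no effect and acetylcholine ECmax response for full effect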
* = called active by the depositor; i = inactive; · = no result shown.

SMILES	TRPC4 block	TRPC4 potent	TRPC6 activator	TRPC6 inhibitor	TRPC4 agonist	HEK293 MPD ctr-2	HEK293 MPD ctr 2-2	TRPC4 ctr mod	TRPC4/MOR inh 2	TRPC6 block conf	TRPC6 act conf	others
COc1ccc(-c2cc(N3CCCC3)n3ncnc3n2)cc1	i	i	i	-6.5*	i	134%*	i	26%*	i	i	·
COC(=O)c1c(-c2ccc3ccccc3c2)csc1NC(=O)Cc1ccc(OC)c(OC)c1	i	i	i	-5.8*	i	i	i	i	i	i	i
CCOC(=O)c1ccc(NC(=O)CCNS(=O)(=O)c2cc(Br)cnc2N)cc1	i	i	i	-6.9*	i	i	i	-20%*	i	79%*	i
Nc1ccccc1Nc1cc(-c2ccccc2)nn1-c1cccc(Cl)c1	i	i	i	-5.6*	i	i	i	i	30%*	i	i
COCCCNc1nc2ccccc2nc1NS(=O)(=O)c1cccc(C)c1	i	i	i	i	i	·	·	·	·	·	·
COc1ccc2c(c1)c(C(O)CN1CCC(Cc3ccccc3)CC1)c(C)n2C (stereo unspecified)	i	i	i	-12*	i	·	·	·	·	78%*	i	TRPC4 sel inh 2=26%*;TRPC4 spec=-13%*;HEK293 MPD ctr 2-1=i;HEK293 MPD ctr-1=-221%*
O=[N+]([O-])c1ccc(CP(=O)(c2ccccc2)c2ccccc2)cc1	i	i	i	i	i	·	·	·	·	·	·
COc1ccc(-c2noc(CNC(=O)c3ccoc3C)n2)cc1OC	i	i	i	i	i	·	·	·	·	·	·
Cc1ccc(Nc2nc(NCCO)c3ccccc3n2)cc1C	i	i	i	-6.5*	i	i	77%*	-16%*	86%*	79%*	i
Cc1nnsc1S(=O)c1ccccc1Cl (stereo unspecified)	i	i	i	i	i	·	·	·	·	·	·
N=c1sccn1CC(=O)Nc1ccccc1Oc1ccccc1	-6*	i	i	-5.1*	i	i	i	i	76%*	i	i
CCC1(c2ccccc2)NC(=O)N(CC(=O)NCCN2C(=O)S/C(=C\c3cccnc3)C2=O)C1=O (stereo unspecified)	i	i	i	i	i	·	·	·	·	·	·
